Variants at the floor of the assay were thinned out.

The text below walks through data of the RNAGym collection of RNA variant scans (doi:10.1126/science.aae0568).

To fix the notation:
B1: tRNA (parent)
chain: GUUCCGUUGGCGUAAUGGUAACGCGUCUCCCUCCUAAGGAGAAGACUGCGGGUUCGAGUCCCGUACGGAACG

In this series the parent is B1. As to the kind of experiment: yeast fitness relative to wild type (ratio to wild type); higher = fitter; tRNA-Arg(CCU), competitive growth, 37 C, YPD. The method, boiled down: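 Start and end populations of a pooled competition were compared by 100-nucleotide paired-end sequencing of gene amplicons. The Saccharomyces cerevisiae strains carried tRNA-Arg(CCU) gene variants at the native genomic locus, synthesised with a 3% per-site mutation rate at 69 sites, and competed in YPD at 37°C for 24 hours in six parallel replicates. Darwinian fitness relative to wild type was based on the change in genotype frequencies. Genotypes required ≥ 100 starting reads, and estimates < 0.5 were set to 0.5.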
For GUUCCGUUGGCGUAAUGGUAACGCGUCUCACUCCUAAGGAGAAGACUGCGGGUUCGAGUCCGGUACGGAUCG, the yeast fitness was 0.547.

GUUCCGUUGGCGUAAUGGUAACGCGUCUCACUCCUAAGGAGAAGACUGCGGGUUCGAGUCCGGUACGGAACG: the yeast fitness came to 0.662.

Regarding GUUCCGUUGGCGUAAUGGUAACGCGUCUCACUCCUAAGGCGAAGAUUGCGGGUUCGAGUUCCGUAUGGAACG, the yeast fitness is not above 0.5.

GUUCCGUUGGCGUAAUGGUAACGCGUCUCACUCCUAAGGAGAAGAUUGCGGAUUUGAGUCCCGUACGGAACG: the yeast fitness is not above 0.5.

As for GUUCCGUUGGCGUAAUGGUAACGCGUCUCACUCCUACGGAAAUCACUGCGGGUUCGAGUCCCGUACGGAACG, the yeast fitness is not above 0.5.

On to GUUCCGUUGGCGUAAUGGUAACGCGUCUCAUUCCUAAGGAGAAGACUGCGGGUUCGAGUGCCGUACGGAACG, for which the yeast fitness is 0.565.

For the variant GUUCCGUUGGCGUAAUGGUAACGCGUCUCACUCCUAAAGAGAAGACUGCGGAUUAGAGUCCCGUCCGGAACG, the yeast fitness was not above 0.5.

With GUUCCGUUGGCGUAAUGGUAACGCGUCUCACUCCUCAAGAGAAGACUGCGGGUUCGAGUCCCGUACGGAACG, the yeast fitness is not above 0.5.

As for GUUCCGUUGGCGUAAUGGUAACGCGUCUCACUCCUAAGGAGAAGACUGCGGGUUUGAGUCCGGUACGGAACG, the yeast fitness came out at 0.508.

Turning to GUUCCGUUGGCGUAAUGGUAACGCGUCUUCCUCCUAAGGAGAAGACCGCGGGUUCGAGUCCCGUACGGAACG, the yeast fitness came to 0.923.

As for GUUCCGUUGGCGUAAUGGUAACGCGUCUCACUCGUAAGGAGAAGACUGCAGGUUCGAGUCCUGUAAGGAACG, the yeast fitness is not above 0.5.

Consider GUUCCGUUGGCGUAAUGGUAACGCGUCUCAUUCCUAAGGAGAAGCCUGCGGGUUCGAGUCCCGUACGGAACG, for which the yeast fitness came out at 0.663.

Consider GUUCCGUUGGCGUAAUGGUAACGCGUCUCACUCCUAAGGAGAAGACUGCGGGUUCGUGUCCCGUACGGAACG, for which the yeast fitness was found to be 0.768.

Turning to GUUCCGUUGGCGUAAUGGUAACGCGUCUCACUCCUUAGGAGGAGACUGCGGGUUCGAGUUCCGUACGGCACG, the yeast fitness was not above 0.5.

As to GUUCCGUUGGCGUAAUGGUAACGCGUCUUCCUCCUAAGGAGAAGACUGCGGGCUGGAGUCCAGUACGGAACG, the yeast fitness was not above 0.5.

Turning to GUUCCGUUGGCGUAAUGGUAACGCGUCUCACUCCUAAGGAGAAGACUGCGGGUUCGAGUCCUAUACGGGACG, the yeast fitness is not above 0.5.

Regarding GUUCCGUUGGCGUAAUGGUAACGCGUCUCACUCCUAAGGAGAAAACUGCGGGUUCGAGUCCCGUACGGAACG, the yeast fitness is 0.88.

For the variant GUUCCGUUGGCGUAAUGGUAACGCGUCUCAUUCCUGAGGAGAAGACUGCGGGUUCGAGUCCCGUACGGAACG, the yeast fitness stood at 0.587.

For GUUCCGUUGGCGUAAUGGUAACGCGUCUCACUCCUAAGGAGAAGACUGCGCGUUAGAGUCCCGUAUGGAACG, the yeast fitness was not above 0.5.

Regarding GUUCCGUUGGCGUAAUGGUAACGCGUCUCAGUCCUAAGCAGAAGACUGCGGGUUCGAGUCCCGUACGGAACG, the yeast fitness worked out at 0.535.

In the case of GUUCCGUUGGCGUAAUGGUAACGCGUCUCACUCCUAAGGAGAAGGCUGCGGGAUCGAGUCCCGUACGGAACG, the yeast fitness turned out to be 1.1.

With GUUCCGUUGGCGUAAUGGUAACGCGUCUCACUCCUAAGGAGAAGACUGCGGGUUCGAGUCACGUACGGCACG, the yeast fitness amounted to 0.609.

Consider GUUCCGUUGGCGUAAUGGUAACGCGUCUCACUCCUACGGAAAUCACUGCGGGUUCGAGUCCCGUACGGAGCG, for which the yeast fitness was not above 0.5.

In the case of GUUCCGUUGGCGUAAUGGUAACGCGUCUCACUCCUAAGGAGAAGACUGCGGGUUCGAGUCCCGUAAGGAACG, the yeast fitness worked out at 0.636.

With GUUCCGUUGGCGUAAUGGUAACGCGUCUCACUCCUACGGAGAAGACUGCGGGUUCGAGUCCCGUACGGAACG, the yeast fitness was 0.772.

As for GUUCCGUUGGCGUAAUGGUAACGCGUCUCACUCCUAAGGAGAAGACUGCGGGUUCGAGUCCCGUACGGAACG, the yeast fitness came out at 0.998.

On to GUUCCGUUGGCGUAAUGGUAACGCGUCUCACUCCUAAGGGGAAGACUGCGGGUUCGAGGCCCGUACGGACCG, for which the yeast fitness is not above 0.5.

As for GUUCCGUUGGCGUAAUGGUAACGCGUCUCACUCCUAAGGAGAAGACUACGGGUUCGAGUCCCGAAGGGAACG, the yeast fitness came to 0.611.

For GUUCCGUUGGCGUAAUGGUAACGCGUCUCACUCCUAAGGAGAAGACUCCGGGUUCGAGUCCCGUACGGAACG, the yeast fitness was 0.797.

Take GUUCCGUUGGCGUAAUGGUAACGCGUCUCACUCCUAAGGAGAAGACUGCGGGUUCGAGUCACGUCCGGAACG: the yeast fitness was determined as 0.578.

Take GUUCCGUUGGCGUAAUGGUAACGCGUCUCACUCCUAAGGAGAAGACUGCGGGUUCGAGUCCUAUACGGAACG: the yeast fitness is not above 0.5.

For GUUCCGUUGGCGUAAUGGUAACGCGUCUCACUCCUAAGGAGAAGACUGUGGGUUCGAGUCCCGUACUGAACG, the yeast fitness is 0.608.

With GUUCCGUUGGCGUAAUGGUAACGCGUCUUCCUCCUAAGGAGAAGACUGCGGGUACGAGUCCCGUACGGAACG, the yeast fitness is 0.627.

With GUUCCGUUGGCGUAAUGGUAACGCGUCUCACUCCUAAGGAGAAGACUGCGGAUUCGAGUCCCGUACGGAACG, the yeast fitness was 0.813.

Regarding GUUCCGUUGGCGUAAUGGUAACGCGUCUCACUCCUAAGGAGAAGACUGCGCGUUCGAGUCCGGUACGGAACG, the yeast fitness is not above 0.5.

As to GUUCCGUUGGCGUAAUGGUAACGCGUCUCACUCCUAACGAGAAGACUGCGGGUUCGAGUCACGUACGGAACG, the yeast fitness was 0.51.

GUUCCGUUGGCGUAAUGGUAACGCGUCUCACUCCUAAGGAGACGACUGCGGGUUCGAGUCCCGUACGGAACG: the yeast fitness is 0.884.
